According to ChEMBL document CHEMBL1212920, “Discovery of 6-(aminomethyl)-5-(2,4-dichlorophenyl)-7-methylimidazo[1,2-a]pyrimidine-2-carboxamides as potent, selective dipeptidyl peptidase-4 (DPP4) inhibitors” (J Med Chem, 2010):

How the values were obtained:
hERG (KCNH2) = hERG (KCNH2) (Homo sapiens, UniProt Q12809); assay: Inhibition of human ERG at 10 uM
[1] = Membrane permeability by PAMPA assay; type: ADME; conditions: read-out: permeability
Rattus norvegicus = assay: Volume of distribution at steady state in rat at 5 umol/kg, intra arterial and 2 umol/kg, po; type: ADME, organism-based; conditions: in vivo
In short: (§1)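 Rat pharmacokinetics after a 5 μmol/kg intraarterial dose and a 2 μmol/kg oral dose, with water as vehicle. Urine collected over 24 h and the fraction of dose excreted as unchanged parent measured. Terminal half-life estimated after intraarterial dosing.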

[2] = Half life in rat at 5 umol/kg, intra arterial and 2 umol/kg, po; type: ADME, organism-based; conditions: in vivo; in short: as §1
[3] = Clearance in iv dosed rat; type: ADME, organism-based; conditions: in vivo; in short: as §1
[4] = Drug excretion in rat urine at 5 umol/kg, intra arterial and 2 umol/kg, po; type: ADME, organism-based; conditions: read-out: Activity; in short: as §1
[5] = Oral bioavailability in rat at 2 umol/kg, po; type: ADME, organism-based; conditions: in vivo; in short: as §1
[6] = Cmax in rat at 5 umol/kg, intra arterial and 2 umol/kg, po after 0.6 hrs; type: ADME, organism-based; design: dose 5 umol/kg, route oral; conditions: in vivo; in short: as §1
[7] = AUC (0 to infinity) in rat at 5 umol/kg, intra arterial and 2 umol/kg, po; type: ADME, organism-based; design: dose 5 umol/kg, route oral, time infinity; conditions: plasma; in short: as §1
Canis familiaris = assay: Volume of distribution at steady state in dog at 5 umol/kg, intra arterial and 2 umol/kg, po; type: ADME, organism-based, Canis lupus familiaris; conditions: in vivo
[8] = Half life in dog at 5 umol/kg, intra arterial and 2 umol/kg, po; type: ADME, organism-based, Canis lupus familiaris; conditions: in vivo
[9] = Clearance in iv dosed dog; type: ADME, organism-based, Canis lupus familiaris; conditions: in vivo
[10] = Drug excretion in dog urine at 5 umol/kg, intra arterial and 2 umol/kg, po; type: ADME, organism-based, Canis lupus familiaris; conditions: read-out: Activity
[11] = Oral bioavailability in dog at 2 umol/kg, po; type: ADME, organism-based, Canis lupus familiaris; conditions: in vivo
Mus musculus [12] = assay: Antidiabetic activity in ob/ob mouse assessed as reduction in blood glucose level at 3 umol/kg, po administered 1 hr prior to glucose challenge by oral glucose tolerance test; type: functional; design: scale not given: the % may be the effect or the level left
In short: (§2)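 Male ob/ob mice, 13-14 weeks old, fed a 10% fat diet, fasted overnight. Given vehicle (water) or inhibitor orally at -60 min, then oral glucose 2 g/kg at 0 min. Tail bleeds into EDTA tubes at -60, 0, 15, 30, 60, 90 and 120 min. Plasma glucose read by glucometer, insulin by mouse ELISA. Mean of 12-24 mice/group; one-way ANOVA with Dunnett's test.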

Mus musculus [13] = assay: Antidiabetic activity in ob/ob mouse assessed as reduction in blood glucose level at 1 umol/kg, po administered 1 hr prior to glucose challenge by oral glucose tolerance test; type: functional; design: scale not given: the % may be the effect or the level left; in short: as §2
Dipeptidyl peptidase 8 = Dipeptidyl peptidase 8 (Homo sapiens, UniProt Q6V1X1); assay: Inhibition of human DPP8
Chain of Dipeptidyl peptidase 8 (Q6V1X1 whole entry): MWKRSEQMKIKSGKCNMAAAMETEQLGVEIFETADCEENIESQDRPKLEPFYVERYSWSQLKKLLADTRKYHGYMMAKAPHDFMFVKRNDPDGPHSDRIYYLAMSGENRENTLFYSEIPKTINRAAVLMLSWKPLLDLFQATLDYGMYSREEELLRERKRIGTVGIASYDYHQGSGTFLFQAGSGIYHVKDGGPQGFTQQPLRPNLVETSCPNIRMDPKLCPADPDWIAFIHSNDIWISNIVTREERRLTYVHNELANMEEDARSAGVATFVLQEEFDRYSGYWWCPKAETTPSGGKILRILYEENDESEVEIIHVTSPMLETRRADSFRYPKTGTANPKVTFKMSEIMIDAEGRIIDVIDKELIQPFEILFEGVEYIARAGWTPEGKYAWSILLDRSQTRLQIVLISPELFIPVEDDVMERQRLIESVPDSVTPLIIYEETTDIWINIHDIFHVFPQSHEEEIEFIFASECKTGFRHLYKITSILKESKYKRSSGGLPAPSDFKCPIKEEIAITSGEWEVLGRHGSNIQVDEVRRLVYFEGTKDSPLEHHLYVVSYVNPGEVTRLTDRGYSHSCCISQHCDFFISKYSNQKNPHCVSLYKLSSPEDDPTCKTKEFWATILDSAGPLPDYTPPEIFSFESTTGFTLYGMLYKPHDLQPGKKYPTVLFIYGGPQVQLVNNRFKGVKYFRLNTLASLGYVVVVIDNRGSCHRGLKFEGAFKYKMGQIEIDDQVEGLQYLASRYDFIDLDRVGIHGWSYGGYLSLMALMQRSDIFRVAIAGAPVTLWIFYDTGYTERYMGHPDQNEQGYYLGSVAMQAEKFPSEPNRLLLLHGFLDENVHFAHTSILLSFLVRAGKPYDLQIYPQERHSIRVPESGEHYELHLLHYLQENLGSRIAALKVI

Dipeptidyl peptidase 9 = Dipeptidyl peptidase 9 (Homo sapiens, UniProt Q86TI2); assay: Inhibition of human DPP9
Chain of Dipeptidyl peptidase 9 (Q86TI2 whole entry): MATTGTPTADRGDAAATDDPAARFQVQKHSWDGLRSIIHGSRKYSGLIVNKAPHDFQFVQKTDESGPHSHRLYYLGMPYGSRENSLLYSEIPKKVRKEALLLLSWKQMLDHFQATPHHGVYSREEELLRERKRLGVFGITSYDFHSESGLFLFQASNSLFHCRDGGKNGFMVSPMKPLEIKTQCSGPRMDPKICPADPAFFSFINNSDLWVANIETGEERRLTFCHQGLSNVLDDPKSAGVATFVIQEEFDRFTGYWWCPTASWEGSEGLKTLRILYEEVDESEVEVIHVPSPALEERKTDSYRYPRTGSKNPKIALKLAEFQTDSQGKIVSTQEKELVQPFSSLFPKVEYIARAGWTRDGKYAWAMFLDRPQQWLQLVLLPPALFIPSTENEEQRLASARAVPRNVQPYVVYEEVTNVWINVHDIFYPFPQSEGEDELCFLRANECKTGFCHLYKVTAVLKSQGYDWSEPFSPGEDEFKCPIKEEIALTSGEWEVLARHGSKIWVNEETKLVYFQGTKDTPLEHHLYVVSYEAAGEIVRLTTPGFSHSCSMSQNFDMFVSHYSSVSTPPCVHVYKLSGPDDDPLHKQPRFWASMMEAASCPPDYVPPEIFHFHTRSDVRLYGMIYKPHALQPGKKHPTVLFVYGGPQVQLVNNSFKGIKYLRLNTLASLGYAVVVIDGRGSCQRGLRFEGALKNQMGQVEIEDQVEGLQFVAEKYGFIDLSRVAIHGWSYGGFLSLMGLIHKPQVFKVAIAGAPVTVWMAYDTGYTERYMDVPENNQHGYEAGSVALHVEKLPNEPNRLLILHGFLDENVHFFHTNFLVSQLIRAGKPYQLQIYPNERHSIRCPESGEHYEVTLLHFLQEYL

[14] = Permeability across human Caco-2 cells; type: ADME, cell-based; conditions: read-out: permeability
[15] = Cmax in ob/ob mouse at 3 mg/kg, po after 1 hr; type: ADME, organism-based; design: dose 3 mg/kg, route oral; conditions: in vivo
Mus musculus [16] = assay: Antidiabetic activity in ob/ob mouse assessed as increase in insulin level at 3 umol/kg, po administered 1 hr prior to glucose challenge by oral glucose tolerance test; type: functional; in short: as §2
Mus musculus [17] = assay: Antidiabetic activity in ob/ob mouse assessed as increase in insulin level at 1 umol/kg, po administered 1 hr prior to glucose challenge by oral glucose tolerance test; type: functional; in short: as §2
Mus musculus [18] = assay: In vivo inhibition of DPP4 activity in ob/ob mouse plasma at 1 umol/kg, po; type: functional
Mus musculus [19] = assay: In vivo inhibition of DPP4 activity in ob/ob mouse plasma at 3 umol/kg, po; type: functional

Chain of hERG (KCNH2) (Q12809 whole entry): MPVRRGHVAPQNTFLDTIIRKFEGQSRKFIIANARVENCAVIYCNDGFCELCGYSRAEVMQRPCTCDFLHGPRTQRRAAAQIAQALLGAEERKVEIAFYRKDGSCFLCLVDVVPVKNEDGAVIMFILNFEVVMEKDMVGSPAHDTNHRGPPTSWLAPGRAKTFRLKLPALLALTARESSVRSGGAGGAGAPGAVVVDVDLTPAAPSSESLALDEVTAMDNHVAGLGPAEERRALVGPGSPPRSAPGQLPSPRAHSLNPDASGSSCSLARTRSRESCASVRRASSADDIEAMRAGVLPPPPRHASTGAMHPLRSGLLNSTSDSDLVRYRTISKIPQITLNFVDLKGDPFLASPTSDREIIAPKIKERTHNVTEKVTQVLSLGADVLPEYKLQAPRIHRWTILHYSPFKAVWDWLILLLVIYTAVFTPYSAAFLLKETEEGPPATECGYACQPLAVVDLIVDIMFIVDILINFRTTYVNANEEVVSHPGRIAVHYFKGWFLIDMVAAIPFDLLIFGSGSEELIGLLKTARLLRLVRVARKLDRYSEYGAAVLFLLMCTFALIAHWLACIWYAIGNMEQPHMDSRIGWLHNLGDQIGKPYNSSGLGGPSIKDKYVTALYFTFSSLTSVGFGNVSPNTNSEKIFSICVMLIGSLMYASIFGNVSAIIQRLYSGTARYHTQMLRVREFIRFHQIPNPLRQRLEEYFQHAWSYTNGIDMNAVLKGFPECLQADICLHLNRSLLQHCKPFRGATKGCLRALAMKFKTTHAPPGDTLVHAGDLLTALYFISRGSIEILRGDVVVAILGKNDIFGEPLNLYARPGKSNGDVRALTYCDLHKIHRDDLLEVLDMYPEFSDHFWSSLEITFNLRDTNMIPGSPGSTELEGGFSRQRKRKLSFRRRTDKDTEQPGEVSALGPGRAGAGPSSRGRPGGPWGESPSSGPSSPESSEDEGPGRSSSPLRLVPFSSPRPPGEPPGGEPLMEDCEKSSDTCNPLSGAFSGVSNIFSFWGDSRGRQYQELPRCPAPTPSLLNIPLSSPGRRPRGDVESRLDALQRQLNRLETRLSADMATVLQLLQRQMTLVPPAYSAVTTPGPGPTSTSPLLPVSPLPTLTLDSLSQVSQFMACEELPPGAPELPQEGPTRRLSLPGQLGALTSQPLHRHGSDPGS

Q: With `Cc1nc2nc(-c3ccccc3)cn2c(-c2ccc(Cl)cc2Cl)c1CN` as the compound, how does the inhibition at 10 µM (hERG (KCNH2)) read?
A: The inhibition at 10 µM was 74%.

Q: For `CCOC(=O)c1cn2c(-c3ccc(Cl)cc3Cl)c(CN)c(C)nc2n1`, which inhibition at 10 µM (hERG (KCNH2)) is on record?
A: The inhibition at 10 µM was 23%.

Q: For `Cc1nc2nc(C(=O)N3CCCC3)cn2c(-c2ccc(Cl)cc2Cl)c1CN`, which Papp [1] is on record?
A: The Papp was 51.8 ×10⁻⁶ cm/s.

Q: Which results are given for `Cc1nc2nc(C(=O)N3CCOCC3)cn2c(-c2ccc(Cl)cc2Cl)c1CN`?
A: Papp [1]: 46.4 ×10⁻⁶ cm/s; Vdss (Rattus norvegicus): 1.3 L/kg; half-life [2]: 1.6 h; clearance [3]: 25.4 mL/min/kg; dose excreted [4]: 56%; bioavailability [5]: 54%; Cmax [6]: 324 nM; AUC(0-inf) [7]: 0.714 µM·h; Vdss (Canis familiaris): 1.5 L/kg; half-life [8]: 4.6 h; clearance [9]: 7.9 mL/min/kg; dose excreted [10]: 41%; bioavailability [11]: 76%; Activity (Mus musculus [12]): 63%; Activity (Mus musculus [13]): 66%

Q: Which results are given for `Cc1nc2nc(C(=O)NC3CCN(C(C)C)CC3)cn2c(-c2ccc(Cl)cc2Cl)c1CN`?
A: Ki (Dipeptidyl peptidase 8): > 10 µM; Ki (Dipeptidyl peptidase 9): > 10 µM

Q: With `Cc1nc2nc(C(=O)NCCN3CCCCC3)cn2c(-c2ccc(Cl)cc2Cl)c1CN` as the compound, how does the Ki (Dipeptidyl peptidase 9) read?
A: The Ki was greater than 30 µM.

Q: For `Cc1nc2nc(C(=O)N3CC[C@H](NS(C)(=O)=O)C3)cn2c(-c2ccc(Cl)cc2Cl)c1CN`, which Papp [14] is on record?
A: The Papp was less than 1.5 ×10⁻⁶ cm/s.

Q: And the Cmax [15]?
A: Its Cmax is 45 nM.

Q: What does the source list for `CCn1nccc1NC(=O)c1cn2c(-c3ccc(Cl)cc3Cl)c(CN)c(C)nc2n1`?
A: Papp [1]: 66.9 ×10⁻⁶ cm/s; inhibition at 10 µM (hERG (KCNH2)): 31%; Vdss (Rattus norvegicus): 3.9 L/kg; half-life [2]: 2.1 h; clearance [3]: 43.2 mL/min/kg; dose excreted [4]: 4.4%; bioavailability [5]: 64%; Activity (Mus musculus [12]): 58%; Activity (Mus musculus [13]): 40%; Activity (Mus musculus [16]): 129%; Activity (Mus musculus [17]): 93%; inhibition in vivo at 1 µmol/kg (Mus musculus [18]): 62%; inhibition in vivo at 3 µmol/kg (Mus musculus [19]): 52.8%
